Lung fibro prol: blocks proliferation of human lung fibroblasts; actives 1.1% (n = 85,000); AID 719; viability, % at 10 µM; LL 47 human lung fibroblast viability, ATP luminescence; active compounds read low;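 active = viability at or below 50% in the single dose screen; inactive = viability above 50%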;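 note: compound exposure lasted 72 h before the ATP readout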
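Test system: LL 47 human lung fibroblasts / Incubation: 72 h compound exposure at 37 °C after overnight plating / Technique: luminescent ATP detection, CellTiter-Glo / Compound dosing: 0.1% DMSO in all compound wells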
HCT116 bCat-KO: beta-catenin-lacking colon tumor cell growth suppression; HCT116 beta-catenin knockout viability, CellTiter-Glo, 60 h; active compounds read low; viability, % at 10 µM; actives 1.5% (n = 140,000); AID 818;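 active = viability at or under a set limit, the compound median less 4 SD, cut at about 6% in these data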
HUVEC inhibit: blocks proliferation of human endothelial cells; HUVEC proliferation, CellTiter-Glo luminescence, 72 h; active compounds read low; viability, % at 10 µM (by protocol); actives 1.1% (n = 86,000); AID 648;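 active = viability at or below 30%; inactive = viability above 30%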
H69AR growth 86K: blocks growth of human H69AR lung tumor cells. actives 6% (n = 85,000). H69AR lung tumor viability, ATP luminescence, 72 h; active compounds read low. AID 598. viability, % at 10 µM;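 active = viability at or below 40%; inactive = viability above 40%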;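 note: multidrug resistant small cell line overexpressing MRP-1 efflux transporter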
PTEN del growth: PTEN-deleted cell growth suppression | HCT116 PTEN-null viability, CellTiter-Glo, 60 h; active compounds read low | viability, % at 10 µM | actives 1.2% (n = 140,000) | AID 827;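 active = viability at or below a set limit, 4 SD under the median of all tested compounds, cut at about 3.7% in these data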;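 note: PTEN knockout HCT116 line with beta catenin targeted HCT116 as companion control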
A number is an active result; - = inactive; . = no result given. This excerpt belongs to a sample that is enriched for hits.

SMILES	Lung fibro prol	HCT116 bCat-KO	HUVEC inhibit	H69AR growth 86K	PTEN del growth
CCn1c(-c2c(Cl)c(C)nn2C)n[nH]c1=S	.	-	.	.	-
Cc1cc(NCCCN2CCOCC2)n2ncc(-c3ccc(Cl)cc3)c2n1	46	-	-	24	-
O=C(CSc1nnc(-c2ccccn2)n1Cc1ccccc1)Nc1ccc2c(c1)OCO2	-	-	-	14	-
N#Cc1c(C(F)(F)F)cc(-c2ccccc2)nc1SCc1nc(N)nc(N2CCOCC2)n1	-	-	-	21	-
COC(=O)[C@@H]1[C@@H](C#N)C2(c3ccccc3-c3ccccc32)N(c2ccc(Cl)cc2)N1C#N	40	-	21	0.2	-
COC(=O)c1ccc(Oc2nc(C(N)=O)cc(-c3ccccc3)n2)cc1	-	-	-	12	-
Cc1cc(C)c(S(=O)(=O)N2CCCOC2CNC(=O)C(=O)NCc2ccco2)c(C)c1 (stereo not drawn)	.	-	.	.	-
CCCN(CCC)C(=O)C1CCN(c2cc(C)nc3c(-c4ccc(OC)c(OC)c4)c(C)nn23)CC1	-	-	-	34	-
COc1ccc(NC(=O)CN2CCN(CC(=O)Nc3ccccc3Cl)CC2)cc1Cl	-	-	-	24	-
N=c1c2c(-c3ccccc3)c(-c3ccccc3)oc2ncn1CCN1CCOCC1	-	-	-	-	-
COC(=O)/C(=N\Nc1ccc(Cl)cc1)Sc1nnc(-c2ccc(OC)cc2)n1C	.	-	.	.	-
O=C(COC(=O)c1n[nH]c2ccccc12)NC(=O)NC1CCCC1	-	-	-	-	-
Cc1cc(=O)n2ccsc2n1	.	-	.	.	-
COc1ccc(OC)c(C2C(C(=O)Nc3cccnc3)=C(C)NC3=C2C(=O)CCC3)c1 (stereo not drawn)	-	-	-	-	-
Cc1ccc2[nH]c(=O)c(CN(Cc3ccco3)C(=O)c3ccncc3)cc2c1	-	-	-	23	-
O=[N+]([O-])c1ccc(O)c(N=Cc2sc3ccccc3c2O)c1	.	1.9	.	.	3.7
O=C(Cn1nc(Cl)nc1Cl)c1cc2ccccc2oc1=O	-	-	-	32	-
CCC/C(C)=N/NC(=O)c1ccccc1O	.	-	.	.	-
CCCn1c(N2CCC(Cc3ccccc3)CC2)nc2c1c(=O)[nH]c(=O)n2C	-	-	-	-	-
O=C(Oc1cc(=O)n2ccccc2n1)c1ccccc1	.	-	.	.	-
COc1ccc(-n2c(Cc3cccn3C)nnc2SCC(=O)Nc2cccc(OC)c2)cc1	-	-	-	37	-
CN(C)/C=C/C(=O)c1ccc(N2CCN(c3ncc(C(F)(F)F)cc3Cl)CC2)cc1	-	2.1	2.3	0.8	-
CCOC(=O)Cc1c(C)nc2c(-c3ccc(Cl)cc3)c[nH]n2c1=O	.	-	-	22.7	-
c1ccc(CCc2ccccc2-c2nc(-c3cccnc3)no2)cc1	-	-	-	-	-
Cc1ccc(N(C(=O)Cn2nnc(-c3ccc(C)o3)n2)C(C(=O)NC2CCCC2)c2ccco2)cc1 (stereo not drawn)	-	-	-	.	-
SMILES	Lung fibro prol	HCT116 bCat-KO	HUVEC inhibit	H69AR growth 86K	PTEN del growth
CCOC(=O)c1cnc(-n2nc(C)cc2C)nc1NC1CCCCC1	.	1.9	-	1.1	2.1
CCOc1ccc2nc(NC(=O)Nc3ccccc3)sc2c1	-	-	-	-	-
OC(COC(c1ccc(Cl)cc1)c1ccc(Cl)cc1)CN1CCCC1 (stereo not drawn)	-	-	-	25.2	-
N#C/C(=C/c1ccc(-c2ccc(S(N)(=O)=O)cc2)o1)C(=O)Nc1ccccc1	.	-	.	.	-
O=C(OCn1nnc2ccccc2c1=O)c1cc(-c2ccccc2)nc2ccccc12	.	-	.	.	-
Cc1ccccc1CSc1n[nH]c(NS(=O)(=O)c2ccccc2)n1	.	-	.	.	-
COc1cc2c(=O)n(Cc3ccccc3)c(=O)n(CC(=O)C(C)(C)C)c2cc1OC	-	.	-	-	.
O=C(NC1=C(Nc2ccc(Cl)cc2)C(=O)c2ccccc2C1=O)c1ccccc1	.	-	.	.	-
Cn1c(C(=O)NCc2cccs2)cc2c(=O)n(C)c3ccccc3c21	-	-	-	40	-
Cc1cccc(C(=O)NNC2=C(C(=O)C(F)(F)F)CCC2)c1O	-	-	-	25.4	-
CC1=C(C(=O)Nc2ccc([N+](=O)[O-])cc2)C(c2cccc(C(F)(F)F)c2)NC(=S)N1c1ccccc1 (stereo not drawn)	.	1.4	.	.	1.9
C=CCOC(=O)C1=C(C)NC(SC)=C(C#N)C1c1ccc(OCC)cc1 (stereo not drawn)	-	-	-	39	-
